Results as given in ChEMBL document CHEMBL2429797, “2,5,6-trisubstituted imidazo[2,1-b][1,3,4]thiadiazoles: search for antihyperlipidemic agents” (Eur J Med Chem, 2013).
Active and inactive are the calls of the source. The calls are words filed in the database; no cut-off is given here.

Key:
Rattus norvegicus [1] = experiment: Hepatotoxicity in Triton-X-100-induced hyperlipidemia Wistar albino rat model assessed as alkaline phosphatase level in serum at 250 mg/kg, po qd for 7 days; format: toxicity, organism-based; parameters: dose 250 mg/kg, route oral; details: in vivo, 168 h
Summary of the method: (§1)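 Serum from Triton-X-100 hyperlipidemic male Wistar rats, dosed orally daily for 7 days in 5% CMC. Blood taken retro-orbitally under ether. Assays: alanine transferase and aspartate transferase reported in IU, alkaline phosphatase in KA units. Normal ranges are given alongside.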

Rattus norvegicus [2] = experiment: Hepatotoxicity in Triton-X-100-induced hyperlipidemia Wistar albino rat model assessed as SGOT level in serum at 250 mg/kg, po qd for 7 days; format: toxicity, organism-based; parameters: dose 250 mg/kg, route oral; details: in vivo, 168 h; summary of the method: as §1
Rattus norvegicus [3] = experiment: Antihyperlipidemic activity in Triton-X-100-induced hyperlipidemia Wistar albino rat model assessed as reduction of total cholesterol level in serum at 250 mg/kg, po qd for 7 days; format: functional
Summary of the method: (§2)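 Male Wistar albino rats (200–250 g), fasted 18 h, then given a single i.p. injection of Triton-X-100 (100 mg/kg) in saline. Starting 72 h later, dosed orally once daily for 7 days with suspension in 5% CMC; six per group. Retro-orbital blood taken under ether; serum separated at 2500 × g, 15 min, 4 °C, and lipids assayed. Mean ± SEM, n = 6.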

Rattus norvegicus [4] = experiment: Ratio of LDL level in serum to HDL level in serum in Triton-X-100-induced hyperlipidemia Wistar albino rat model at 250 mg/kg, po qd for 7 days; format: functional
Summary of the method: (§3)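 Triton-X-100 hyperlipidemic male Wistar rats, n = 6 per group, dosed orally for 7 days in 5% CMC. Serum lipids were measured and risk ratios calculated per NCEP (2002): total cholesterol:HDL (atherogenic index) and LDL:HDL.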

Rattus norvegicus [5] = experiment: Antihyperlipidemic activity in Triton-X-100-induced hyperlipidemia Wistar albino rat model assessed as increase of HDL level in serum at 250 mg/kg, po qd for 7 days; format: functional; summary of the method: as §2
Rattus norvegicus [6] = experiment: Antihyperlipidemic activity in Triton-X-100-induced hyperlipidemia Wistar albino rat model assessed as reduction of VLDL level in serum at 250 mg/kg, po qd for 7 days; format: functional; summary of the method: as §2
Rattus norvegicus [7] = experiment: Antihyperlipidemic activity in Triton-X-100-induced hyperlipidemia Wistar albino rat model assessed as reduction of triglyceride level in serum at 250 mg/kg, po qd for 7 days; format: functional; summary of the method: as §2
Rattus norvegicus [8] = experiment: Antihyperlipidemic activity in Triton-X-100-induced hyperlipidemia Wistar albino rat model assessed as reduction of LDL level in serum at 250 mg/kg, po qd for 7 days; format: functional; summary of the method: as §2
Rattus norvegicus [9] = experiment: Hepatotoxicity in Triton-X-100-induced hyperlipidemia Wistar albino rat model assessed as SGPT level in serum at 250 mg/kg, po qd for 7 days; format: toxicity, organism-based; parameters: dose 250 mg/kg, route oral; details: in vivo, 168 h; summary of the method: as §1
Rattus norvegicus [10] = experiment: Ratio of total cholesterol level in serum to HDL level in serum in Triton-X-100-induced hyperlipidemia Wistar albino rat model at 250 mg/kg, po qd for 7 days; format: functional; summary of the method: as §3
Rattus norvegicus [11] = experiment: Protective activity against Triton-X-100-induced hepatotoxicity in Wistar albino rat assessed as mild cytoplasmic fatty infiltration and mild granular degeneration in liver at 250 mg/kg, po qd for 7 days; format: functional, organism-based; parameters: dose 250 mg/kg
Rattus norvegicus [12] = experiment: Protective activity against Triton-X-100-induced hepatotoxicity in Wistar albino rat assessed as mild cytoplasmic fatty infiltration and mild to moderate granular degeneration in liver at 250 mg/kg, po qd for 7 days; format: functional, organism-based; parameters: dose 250 mg/kg

SMILES | Activity (Rattus norvegicus [1]) [KA] | Activity (Rattus norvegicus [2]) [IU] | Activity (Rattus norvegicus [3]) [mg/dL] | Ratio (Rattus norvegicus [4]) | Activity (Rattus norvegicus [5]) [mg/dL] | Activity (Rattus norvegicus [6]) [mg/dL] | Activity (Rattus norvegicus [7]) [mg/dL] | Activity (Rattus norvegicus [8]) [mg/dL] | Activity (Rattus norvegicus [9]) [IU] | Ratio (Rattus norvegicus [10]) | Activity (Rattus norvegicus [11]) | Activity (Rattus norvegicus [12])
CC(C)OC(=O)C(C)(C)Oc1ccc(C(=O)c2ccc(Cl)cc2)cc1 [FENOFIBRATE] | 28.33 | 49.45 | 102.24 | 1.46 | 35.21 | 13.67 | 71.23 | 51.68 | 26.43 | 2.9 |  | 
NS(=O)(=O)c1ccc(/N=C/c2c(-c3ccc(Cl)cc3)nc3sc(-c4ccc5c(c4)OCO5)nn23)cc1 | 29.3 | 51.7 | 101.56 | 1.54 | 33.78 | 14.73 | 79.54 | 52.23 | 28.6 | 3 | Active | 
Clc1ccc(-c2nc3sc(-c4ccc5c(c4)OCO5)nn3c2/C=N/c2ccc(Br)cc2)cc1 | 26.6 | 58.8 | 103.54 | 1.63 | 32.85 | 16.85 | 83.43 | 53.82 | 29.3 | 3.15 |  | Active
Brc1ccc(/N=C/c2c(-c3ccccc3)nc3sc(-c4ccc5c(c4)OCO5)nn23)cc1 |  |  | 112.78 | 2.57 | 24.78 | 19.86 | 86.89 | 63.74 |  | 4.55 |  | 
COc1ccc(/N=C/c2c(-c3ccc(Cl)cc3)nc3sc(-c4ccc5c(c4)OCO5)nn23)cc1 |  |  | 107.83 | 1.9 | 31.34 | 16.86 | 83.56 | 59.85 |  | 3.44 |  | 
Fc1ccc(/N=C/c2c(-c3ccc(Cl)cc3)nc3sc(-c4ccc5c(c4)OCO5)nn23)cc1Cl | 27.3 | 56.5 | 99.89 | 1.63 | 33.57 | 15.43 | 80.45 | 54.95 | 27.8 | 2.97 | Active | 
O=C(O)c1ccc(/N=C/c2c(-c3ccc(Cl)cc3)nc3sc(-c4ccc5c(c4)OCO5)nn23)cc1 | 29.5 | 48.3 | 96.12 | 1.43 | 34.78 | 15.85 | 76.89 | 49.94 | 26.8 | 2.76 | Active | 
O=C(N/N=C/c1c(-c2ccc(Cl)cc2)nc2sc(-c3ccc4c(c3)OCO4)nn12)c1ccccc1 |  |  | 107.87 | 1.97 | 29.93 | 16.34 | 80.67 | 59.12 |  | 3.6 |  | 
Cc1cccc(/N=C/c2c(-c3ccc(Cl)cc3)nc3sc(-c4ccc5c(c4)OCO5)nn23)c1 |  |  | 113.72 | 2.23 | 28.12 | 19.93 | 86.23 | 62.83 |  | 4.04 |  | 
COc1ccc(/N=C/c2c(-c3ccccc3)nc3sc(-c4ccc5c(c4)OCO5)nn23)cc1 |  |  | 113.98 | 2.24 | 28.83 | 18.46 | 84.98 | 64.73 |  | 3.95 |  | 
Cc1ccc(/N=C/c2c(-c3ccccc3)nc3sc(-c4ccc5c(c4)OCO5)nn23)cc1 |  |  | 114.36 | 2.84 | 23.34 | 22.83 | 88.43 | 66.32 |  | 4.89 |  | 
C(=N\c1ccccc1)/c1c(-c2ccccc2)nc2sc(-c3ccc4c(c3)OCO4)nn12 |  |  | 118.23 | 2.62 | 25.12 | 21.54 | 89.12 | 65.85 |  | 4.7 |  | 
O=[N+]([O-])c1ccc(/N=C/c2c(-c3ccc(Cl)cc3)nc3sc(-c4ccc5c(c4)OCO5)nn23)cc1 | 28.8 | 49.9 | 105.56 | 1.84 | 31.54 | 18.13 | 82.56 | 58.24 | 28.3 | 3.34 |  | 
Cc1ccc(/N=C/c2c(-c3ccc(Cl)cc3)nc3sc(-c4ccc5c(c4)OCO5)nn23)cc1 |  |  | 113.28 | 2.36 | 29.12 | 18.35 | 85.67 | 68.84 |  | 3.89 |  | 
